The test system of data set [1] is NCI-H1975. In words: Induction of apoptosis in human NCI-H1975 cells assessed as necrotic cells at 250 nM after 48 hrs by Annexin V-FITC/PI staining based flow cytometry (reference value: 2.31%). The data set is classed as functional.
Data set [2] is described as follows: MRT (0 to t) in Sprague-Dawley rat at 30 mg/kg, po by UPLC-MS/MS analysis. To be noted: in vivo. The data set is classed as ADME, organism-based. The procedure, abridged:
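Male and female Sprague-Dawley rats (200–220 g) were fasted 12 h and given a single oral dose of 30 mg/kg as a 0.5% CMC-Na suspension. Blood was sampled at 0.083, 0.25, 0.5, 1, 2, 4, 8 and 24 h and centrifuged at 4000 r/min for 10 min. Plasma was quantified by UPLC–MS/MS.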

For data set [3], the target named is Epidermal growth factor receptor (Homo sapiens, UniProt P00533). In words: Inhibition of EGF-induced EGFR autophosphorylation at Y1068 residues in human HCC827 cells by Western blot method. The data set is classed as cell-based. In outline: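 Cell lysates prepared in protein lysis buffer and cleared at 12,000 g for 10 min at 4 °C. 50 μg protein per lane was run on a gel, transferred to PVDF and immunoblotted, with GAPDH as the loading control.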
A general note: Immunoblotting shows a protein as a band on a membrane.

In data set [4] the test system is HCC827. The data set is described as follows: Induction of apoptosis in human HCC827 cells assessed as necrotic cells at 500 nM after 48 hrs by Annexin V-FITC/PI staining based flow cytometry (reference value: 1.41%). It is filed as functional. For orientation: A flow cytometer gives signals particle by particle.
Data set [5] relates to NCI-H1975. The data set is described as follows: Induction of apoptosis in human NCI-H1975 cells assessed as late apoptotic cells at 500 nM after 48 hrs by Annexin V-FITC/PI staining based flow cytometry (reference value: 1.91%). The data set is classed as functional.
In another data set the test system is A-431. The data set is described as follows: Induction of apoptosis in human A431 cells assessed as early apoptotic cells at 1000 nM after 48 hrs by Annexin V-FITC/PI staining based flow cytometry (reference value: 3.40%). The data set is classed as functional.
Data set [6] deals with HCC827. The data set is described as follows: Induction of apoptosis in human HCC827 cells assessed as viable cells at 1000 nM after 48 hrs by Annexin V-FITC/PI staining based flow cytometry (reference value: 94.6%). It is filed as functional. As to conditions: HCC827, 48 h, read-out: Activity.

What is called MRT last is a mean duration of stay, worked out from the concentration-time curve.

Chain of Epidermal growth factor receptor (P00533 whole entry): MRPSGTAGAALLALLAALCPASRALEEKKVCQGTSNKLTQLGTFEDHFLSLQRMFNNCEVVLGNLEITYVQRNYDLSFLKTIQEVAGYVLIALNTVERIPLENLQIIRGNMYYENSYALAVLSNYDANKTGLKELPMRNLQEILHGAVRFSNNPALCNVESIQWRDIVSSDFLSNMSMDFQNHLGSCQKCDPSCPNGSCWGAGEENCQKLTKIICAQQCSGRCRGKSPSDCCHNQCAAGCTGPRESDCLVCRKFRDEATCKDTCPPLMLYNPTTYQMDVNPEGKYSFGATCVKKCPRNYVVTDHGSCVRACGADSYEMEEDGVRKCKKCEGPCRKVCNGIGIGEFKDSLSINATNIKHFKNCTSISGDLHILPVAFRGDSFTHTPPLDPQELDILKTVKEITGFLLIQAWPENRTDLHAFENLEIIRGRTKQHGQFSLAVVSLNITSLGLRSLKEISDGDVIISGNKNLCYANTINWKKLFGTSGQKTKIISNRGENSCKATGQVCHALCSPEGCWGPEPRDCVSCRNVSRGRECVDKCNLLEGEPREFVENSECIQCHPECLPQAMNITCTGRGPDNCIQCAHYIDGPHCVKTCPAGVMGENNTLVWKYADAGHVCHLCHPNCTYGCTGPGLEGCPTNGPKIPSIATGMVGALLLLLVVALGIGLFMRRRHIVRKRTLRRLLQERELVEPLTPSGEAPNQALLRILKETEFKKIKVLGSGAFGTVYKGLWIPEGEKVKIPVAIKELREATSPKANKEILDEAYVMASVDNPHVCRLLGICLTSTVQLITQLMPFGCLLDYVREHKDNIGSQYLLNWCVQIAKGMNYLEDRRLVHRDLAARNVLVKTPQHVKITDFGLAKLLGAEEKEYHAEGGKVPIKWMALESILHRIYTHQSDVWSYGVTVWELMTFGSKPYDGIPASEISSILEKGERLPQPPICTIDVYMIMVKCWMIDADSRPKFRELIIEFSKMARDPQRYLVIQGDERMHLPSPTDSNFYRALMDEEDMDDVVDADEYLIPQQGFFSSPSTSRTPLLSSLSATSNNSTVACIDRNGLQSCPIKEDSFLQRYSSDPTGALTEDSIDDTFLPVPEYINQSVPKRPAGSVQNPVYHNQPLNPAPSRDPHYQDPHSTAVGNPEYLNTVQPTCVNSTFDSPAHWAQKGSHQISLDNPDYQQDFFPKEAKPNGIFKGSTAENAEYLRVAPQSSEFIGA

Regarding `COc1cccc(Nc2cc(Nc3cc(OC)ccc3OC)ncn2)c1`, the Activity in the data set on NCI-H1975 [1] stood at 7.95%; in the data set with HCC827 [4], 9.2%; in the data set with NCI-H1975 [5] it was 15.5%; with A-431 it was 18.1%. Further, the MRT last in data set [2] is 6.66 h. Also, the inhibition result in data set [3] is “Dose-dependent effect”. Moreover, in the data set on HCC827 [6], the viability at 1 µM was 53.4%.

These data come from ChEMBL document CHEMBL4265907, “Design, synthesis and pharmacological evaluation of N4,N6-disubstituted pyrimidine-4,6-diamine derivatives as potent EGFR inhibitors in non-small cell lung cancer” (Eur J Med Chem, 2018).
